Laboratory results: ChEMBL document CHEMBL4613319, “Novel Dithiolane-Based Ligands Combining Sigma and NMDA Receptor Interactions as Potential Neuroprotective Agents” (ACS Med Chem Lett, 2020)
Activity calls are given as the source filed them. The rule behind the calls is not given here.

Assays:
[1] = Displacement of [3H][…]-DTG from sigma 2 receptor in guinea pig brain cortex membranes after 150 mins by liquid scintillation counter method; type: cell membranes, Cavia porcellus
Procedure, shortened: (§1)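 Radioligand displacement with [3H]-ditolylguanidine as the S2R label. Cold (+)-pentazocine is included to mask S1R sites. Results are reported as Ki.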

Cavia porcellus = species: Cavia porcellus; assay: Selectivity index, ratio of Ki for sigma 1 receptor in guinea pig brain cortex membranes to Ki for sigma 2 receptor in guinea pig brain cortex membranes; type: cell membranes
SH-SY5Y [2] = assay: Neuroprotective activity against rotenone-induced cell death in human SH-SY5Y cells at 1 uM incubated for 24 hrs by MTT assay; type: functional, cell-based
Procedure, shortened: (§2)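 Rotenone 25 μM is the toxic insult to SH-SY5Y cells, with test compound at 1.0 or 5.0 μM. Protection is reported as % cell viability, mean ± SD of three independent experiments.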

SH-SY5Y [3] = assay: Neuroprotective activity against rotenone-induced cell death in human SH-SY5Y cells at 5 uM incubated for 24 hrs by MTT assay; type: functional, cell-based; procedure, shortened: as §2
SH-SY5Y [4] = assay: Neuroprotective activity against rotenone-induced cell death in human SH-SY5Y cells at 5 uM in presence of PB212 incubated for 24 hrs by MTT assay; type: functional, cell-based
Procedure, shortened: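 SH-SY5Y cells receive rotenone 25 μM plus the S1R antagonist PB212 (5 μM) and compound at 1.0 or 5.0 μM. Output is % cell viability, mean ± SD of three independent experiments.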

SH-SY5Y [5] = assay: Neuroprotective activity against NMDA-induced cell death in human SH-SY5Y cells at 0.1 to 0.5 uM incubated for 24 hrs by MTT assay relative to control; type: functional
SH-SY5Y [6] = assay: Neuroprotective activity against NMDA-induced cell death in human SH-SY5Y cells at 5 uM incubated for 24 hrs by MTT assay; type: functional, cell-based
Procedure, shortened: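 SH-SY5Y neuroblastoma cells are incubated 24 h with NMDA 250 μM and compound at 0.1, 0.5, 1.0 or 5.0 μM. Memantine serves as positive control. Read-out is % cell viability, mean ± SD of three independent experiments.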

[7] = target: T1, Glutamate NMDA receptor (Rattus norvegicus) (UniProt P35439+Q00959+Q00960+Q00961+Q62645+Q8VHN2+Q9R1M7); assay: Negative allosteric modulator of NMDA receptor assessed as NMDA-induced current in Sprague-Dawley rat Primary cortical neuron at 0.1 uM by whole cell patch clamp method relative to control; type: cell-based; settings: Cortical neurone
Procedure, shortened: (§3)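 Whole-cell patch clamp on cortical neurons in primary culture. Currents are evoked by NMDA 100 μM plus glycine 1 μM, with the compound applied at increasing concentrations. The effect is expressed as % of the control current, mean ± SE of n cells.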

[8] = target: T1, Glutamate NMDA receptor (Rattus norvegicus); assay: Negative allosteric modulator of NMDA receptor assessed as NMDA-induced current in Sprague-Dawley rat Primary cortical neuron at 1 uM by whole cell patch clamp method relative to control; type: cell-based; settings: Cortical neurone; procedure, shortened: as §3
[9] = target: T1, Glutamate NMDA receptor (Rattus norvegicus); assay: Negative allosteric modulator of NMDA receptor assessed as NMDA-induced current in Sprague-Dawley rat Primary cortical neuron at 10 uM by whole cell patch clamp method relative to control; type: cell-based; settings: Cortical neurone; procedure, shortened: as §3
[10] = target: Sigma non-opioid intracellular receptor 1 (Homo sapiens, UniProt Q99720); assay: Displacement of [3H]-pentazocine from human Sigma 1 receptor by radioligand displacement assay
Procedure, shortened: (§4)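 S1R labelled selectively with [3H]-(+)pentazocine in a radioligand displacement assay. Affinity is expressed as inhibition constant (Ki).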

[11] = target: Sigma intracellular receptor 2 (Homo sapiens, UniProt Q5BJF2); assay: Displacement of [3H]-ditolylguanidine from human Sigma 2 receptor by radioligand displacement assay; procedure, shortened: as §1
[12] = target: Sigma non-opioid intracellular receptor 1 (Cavia porcellus, UniProt Q60492); assay: Displacement of [3H](+)-pentazocine from sigma 1 receptor in guinea pig brain cortex membranes after 150 mins by scintillation counting analysis; type: cell membranes; procedure, shortened: as §4
SH-SY5Y [13] = assay: Neuroprotective activity against oligomycin-induced cell death in human SH-SY5Y cells at 5 uM incubated for 24 hrs by MTT assay relative to control; type: functional
Procedure, shortened: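 SH-SY5Y cells were exposed to oligomycin (2.5 μM) as the toxic stimulus in the presence of test compound. Protection was scored as % cell viability.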

SH-SY5Y [14] = assay: Neuroprotective activity against NMDA-induced cell death in human SH-SY5Y cells at 0.5 to 1 uM incubated for 24 hrs by MTT assay relative to control; type: functional
SH-SY5Y [15] = assay: Neuroprotective activity against NMDA-induced cell death in human SH-SY5Y cells at 0.1 uM in presence of PB212 incubated for 24 hrs by MTT assay; type: functional, cell-based
Procedure, shortened: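 SH-SY5Y cells are exposed to NMDA 250 μM together with compound at 0.1 μM. This is done with and without the S1R antagonist PB212 (5 μM). Data are % cell viability, mean ± SD of three independent experiments.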

Sequence of Sigma non-opioid intracellular receptor 1 (Homo sapiens, UniProt Q99720) (Q99720 whole entry): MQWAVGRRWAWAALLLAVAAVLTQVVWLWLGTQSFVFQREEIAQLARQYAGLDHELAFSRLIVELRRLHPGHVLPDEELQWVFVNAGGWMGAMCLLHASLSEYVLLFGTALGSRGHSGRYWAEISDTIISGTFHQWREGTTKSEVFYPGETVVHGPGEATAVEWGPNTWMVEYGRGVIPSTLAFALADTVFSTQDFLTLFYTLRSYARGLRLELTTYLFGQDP
Sequence of Sigma intracellular receptor 2 (Q5BJF2 whole entry): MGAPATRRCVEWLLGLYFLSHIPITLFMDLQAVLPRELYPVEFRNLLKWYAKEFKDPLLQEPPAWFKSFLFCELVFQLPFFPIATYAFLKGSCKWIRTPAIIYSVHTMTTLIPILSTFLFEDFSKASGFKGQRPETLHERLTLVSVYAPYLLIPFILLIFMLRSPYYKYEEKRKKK
Sequence of Sigma non-opioid intracellular receptor 1 (Cavia porcellus, UniProt Q60492) (Q60492 whole entry): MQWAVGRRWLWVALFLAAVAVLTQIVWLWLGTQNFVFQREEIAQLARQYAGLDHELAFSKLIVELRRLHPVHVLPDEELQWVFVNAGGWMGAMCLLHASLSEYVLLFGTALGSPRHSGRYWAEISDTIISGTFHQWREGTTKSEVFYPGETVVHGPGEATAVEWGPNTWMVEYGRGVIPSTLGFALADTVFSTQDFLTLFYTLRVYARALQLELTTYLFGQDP

| Structure (SMILES) | Ki [10] [nM] | Ki [11] [nM] | further results |
| --- | --- | --- | --- |
| O=C(O)C(=O)O.c1ccc(CN2CCN(CC3COC4(CCCCC4)O3)CC2)cc1 (configuration not stated) |  |  | Ki [1]: 35 nM; Ratio Ki (Cavia porcellus): 47; Activity (SH-SY5Y [2]): Active; Activity (SH-SY5Y [3]): Active; Activity (SH-SY5Y [4]): inactive; Activity (SH-SY5Y [5]): >85%; Activity (SH-SY5Y [6]): inactive; inhibition [7]: 34%; inhibition [8]: 18%; inhibition [9]: 110% |
| c1ccc(CC2CCN(C[C@H]3CS[C@]4(CCc5ccccc54)S3)CC2)cc1 | 107 | 65 |  |
| O=C(O)C(=O)O.c1ccc(CN2CCN(CC3CSC4(CCCCC4)O3)CC2)cc1 (configuration not stated) |  |  | Ki [12]: 1.3 nM; Ki [1]: 91 nM; Ratio Ki (Cavia porcellus): 72; Activity (SH-SY5Y [2]): Active; Activity (SH-SY5Y [3]): Active; Activity (SH-SY5Y [4]): inactive; Activity (SH-SY5Y [13]): >60%; Activity (SH-SY5Y [14]): 72 - 75%; Activity (SH-SY5Y [6]): inactive |
| CC1(C)OCC(CN2CCC(Cc3ccccc3)CC2)O1 (configuration not stated) | 0.6 | 6.2 |  |
| C[C@]1(c2ccccc2)SC[C@H](CN2CCC(Cc3ccccc3)CC2)S1 | 68 | 85 |  |
| O=C(O)C(=O)O.O=C(O)C(=O)O.c1ccc(CN2CCN(CC3CSCS3)CC2)cc1 (configuration not stated) | 2.1 | 90 | Activity (SH-SY5Y [2]): Active; Activity (SH-SY5Y [4]): inactive; Activity (SH-SY5Y [5]): >85%; Activity (SH-SY5Y [6]): inactive; Activity (SH-SY5Y [15]): inactive |
| O=C(O)C(=O)O.c1ccc(CC2CCN(CC3CSC4(CCCCC4)S3)CC2)cc1 (configuration not stated) |  |  | Ki [12]: 12 nM; Ki [1]: 5 nM; Activity (SH-SY5Y [2]): Active; Activity (SH-SY5Y [4]): inactive; Activity (SH-SY5Y [5]): >85%; Activity (SH-SY5Y [6]): inactive |
| c1ccc(CC2CCN(C[C@@H]3CS[C@@]4(CCCc5ccccc54)S3)CC2)cc1 | 52 | 87 |  |
| O=C(O)C(=O)O.c1ccc(CC2CCN(CC3CSCS3)CC2)cc1 (configuration not stated) | 0.5 | 12 | Activity (SH-SY5Y [14]): 72 - 75%; Activity (SH-SY5Y [6]): inactive |
| c1ccc(CC2CCN(CC3CSC4(CCCCCC4)S3)CC2)cc1 (configuration not stated) | 1.7 | 8.1 |  |
| c1ccc(CC2CCN(C[C@@H]3CS[C@@]4(CCCCc5ccccc54)S3)CC2)cc1 | 68 | 107 |  |
| CC1(C)SCC(CN2CCN(Cc3ccccc3)CC2)S1 (configuration not stated) | 0.6 | 3.3 |  |
| c1ccc(CC2CCN(C[C@@H]3CS[C@]4(CCCc5ccccc54)S3)CC2)cc1 | 129 | 93 |  |
| c1ccc(CC2CCN(C[C@H]3CS[C@@]4(CCCCc5ccccc54)S3)CC2)cc1 | 195 | 158 |  |
| c1ccc(CC2CCN(C[C@@H]3CS[C@]4(CCc5ccccc54)S3)CC2)cc1 | 71 | 30 |  |
| CC12CC3CC(C)(C1)CC(N)(C3)C2 |  |  | Activity (SH-SY5Y [6]): inactive |
| C[C@]1(c2ccccc2)SC[C@@H](CN2CCC(Cc3ccccc3)CC2)S1 | 76 | 63 |  |
| CC1(C)OCC(CN2CCN(Cc3ccccc3)CC2)O1 (configuration not stated) | 5.4 | 182 |  |
| c1ccc(CC2CCN(CC3CSC4(CCCC4)S3)CC2)cc1 (configuration not stated) | 4.2 | 3 |  |
| c1ccc(CC2CCN(CC3CSC4(S3)c3ccccc3-c3ccccc34)CC2)cc1 (configuration not stated) | 54 | 71 |  |
| CC1(C)SCC(CN2CCC(Cc3ccccc3)CC2)S1 (configuration not stated) | 2 | 0.59 |  |
